Key:
SCoV2 [1] = assay: SCoV2 replication in hACE2-HeLa cells, NP western blot; type: cell-based, SARS-CoV2 (SZ02); details: 5 μM, 48 h
SCoV2 [2] = assay: microbe, parasite or virus in culture; details: Severe acute respiratory syndrome coronavirus 2, read-out: IC50 (inhibition of SCoV2 replication)
[3] = Stability in mouse plasma; type: in vitro ADME
hACE2-HeLa cells = assay: Cytotoxicity, CellTiter-Glo viability assay; type: cell-based, Human; details: 10 μM, 72 h
In short: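 hACE2-HeLa cells grown in DMEM with 10% FBS and penicillin-streptomycin at 37°C, 5% CO2, and passaged before confluency. 2 x 10^3 cells/well were seeded in 384-well format and exposed to test compound at a range of concentrations for 72 h. Viability was read by CellTiter-Glo luminescence.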

[4] = tested on: NF-κB activation perturbed by SCoV2 PLpro; assay: NF-κB activity luciferase-reporting assay; type: cell-based, Human
[5] = Metabolic stability in mouse liver microsomes; type: in vitro ADME
In short: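 It was then split into 7 aliquots, each given NADPH (3 mM solution added) or PBS alone and incubated at 37°C. Samples were diluted 1:1 with water and analysed by LC-MS.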

SCoV2 [6] = details: hACE2-HeLa cells
[7] = tested on: 10 DUBs or DUB-like proteases, including USP14 and OTUB1; assay: Inhibitor specificity assay; type: biochemical, Human; details: 19 at 10 μM, Ub-Rho substrate

SMILES	NP level in infected hACE2-HeLa cells (SCoV2 [1])	IC50 (SCoV2 [2])	half-life at 8.35 μM [3]	cytotoxicity (in words) (hACE2-HeLa cells)	recovery of NF-κB activation level [4]	half-life at 1 μM [5]	therapeutic index (CC50/IC50) (SCoV2 [6])	inhibition of SCoV2 replication (in words) (SCoV2 [6]; spike immunostaining)	inhibition of DUBs or DUB-like proteases [7]
C[C@H](c1cccc2ccccc12)N1CCC(C(=O)NCc2cccc(F)c2)CC1 [Inhibitor 11, (R)-N-(3-fluorobenzyl)-1-(1-(naphthalen-1-yl)ethyl)piperidine-4-carboxamide]	strongest	–	–	–	–	–	–	–	–
C[C@H](c1cccc2ccccc12)N1CCC(C(=O)NCc2cc(F)cc(NC(=O)N3CCN(C)CC3)c2)CC1 [Inhibitor 19, (R)-N-(3-fluoro-5-((1-(1-(naphthalen-1-yl)ethyl)piperidine-4-carboxamido)methyl)phenyl)-4-methylpiperazine-1-carboxamide]	–	182 nM	> 120 min	neither 17 nor 19 showed detectable cytotoxicity	significantly recover	28 min	over 55	significantly inhibit SCoV2 replication even at 400 nM	none of these 10 proteases were significantly inhibited
